Where only a bound is given, the exact number is not on record here.

Broadly, the EC50 is the midpoint of the concentration-response curve. Higher therefore signals a need for much substance. For orientation: pEC50 means the EC50 on a negative log10 scale, so that one unit is a factor of ten. The low end stands for a high EC50, the high end for a low EC50. A word on the Emax: it is the greatest response seen or fitted, relative to the assay's reference. What is called fraction unbound is free concentration divided by total concentration. Low values mean little free substance, high ones much free substance.

T1 sequence (P14416 whole entry): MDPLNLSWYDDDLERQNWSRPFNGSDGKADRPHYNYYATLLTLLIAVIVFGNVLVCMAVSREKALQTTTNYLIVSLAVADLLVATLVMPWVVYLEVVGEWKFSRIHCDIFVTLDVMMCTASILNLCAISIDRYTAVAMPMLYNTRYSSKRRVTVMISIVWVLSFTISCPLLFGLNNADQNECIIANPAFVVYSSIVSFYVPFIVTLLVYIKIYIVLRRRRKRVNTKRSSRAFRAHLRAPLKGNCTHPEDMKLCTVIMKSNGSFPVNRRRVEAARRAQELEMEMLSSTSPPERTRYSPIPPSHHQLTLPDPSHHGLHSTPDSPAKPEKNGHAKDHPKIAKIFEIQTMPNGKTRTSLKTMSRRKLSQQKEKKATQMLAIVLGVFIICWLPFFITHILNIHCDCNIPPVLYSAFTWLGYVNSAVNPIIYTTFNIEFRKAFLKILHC

The first data set deals with Adenosine receptor A2a (Homo sapiens, UniProt P29274). Nature of the data set: Inhibition of human adenosine A2A receptor expressed in FlpIn-CHO cells assessed as inhibition of NECA-induced cAMP accumulation incubated for 30 mins by fluorescence assay. Type of data set: functional, cell-based. Particulars: read-out: IC50. For orientation: Cyclic AMP is a second messenger, typically raised through Gs and lowered through Gi signalling.
Sequence of Adenosine receptor A2a (P29274 whole entry): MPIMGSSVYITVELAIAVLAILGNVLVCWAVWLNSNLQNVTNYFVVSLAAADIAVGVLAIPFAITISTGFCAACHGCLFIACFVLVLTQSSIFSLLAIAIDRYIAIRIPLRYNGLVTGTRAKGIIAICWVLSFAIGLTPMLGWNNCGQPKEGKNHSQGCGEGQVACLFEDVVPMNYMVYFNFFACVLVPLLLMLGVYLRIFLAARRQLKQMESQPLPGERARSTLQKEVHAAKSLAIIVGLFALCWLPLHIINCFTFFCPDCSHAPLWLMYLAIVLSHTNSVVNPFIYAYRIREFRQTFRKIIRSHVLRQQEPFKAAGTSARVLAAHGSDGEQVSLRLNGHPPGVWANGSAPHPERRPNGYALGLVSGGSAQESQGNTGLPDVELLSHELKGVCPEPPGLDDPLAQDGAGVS
Consider `CCCN(CCCNC(=O)CCCOc1ccc(CCNc2nc(N)n3nc(-c4ccco4)nc3n2)cc1)CCc1cccc2c1CC(=O)N2`, for which the IC50 was 0.018 µM.

`CCCN(CCCNC(=O)CCCCCCCNC(=O)CCCOc1ccc(CCNc2nc(N)n3nc(-c4ccco4)nc3n2)cc1)CCc1cccc2c1CC(=O)N2`: the IC50 was found to be 0.041 µM.

In the case of `CCCN(CCc1cccc2c1CC(=O)N2)c1nc(N)n2nc(-c3ccco3)nc2n1`, the IC50 was 0.032 µM.

For `Nc1nc(NCCc2ccc(Oc3nc(Cl)nc(N4CCOCC4)n3)cc2)nc2nc(-c3ccco3)nn12`, the IC50 was 0.135 µM.

For `CCCN(CCCNC(=O)CCCC(=O)Oc1ccc(CCNc2nc(N)n3nc(-c4ccco4)nc3n2)cc1)CCc1cccc2c1CC(=O)N2`, the IC50 was found to be 0.035 µM.

The same data set, now with this note: read-out: pIC50 (converted).
In the case of `CCCN(CCCNC(=O)CCCOc1ccc(CCNc2nc(N)n3nc(-c4ccco4)nc3n2)cc1)CCc1cccc2c1CC(=O)N2`, the IC50 was 0.0182 µM.

For the compound `CCCN(CCCNC(=O)CCCCCCCNC(=O)CCCOc1ccc(CCNc2nc(N)n3nc(-c4ccco4)nc3n2)cc1)CCc1cccc2c1CC(=O)N2`, the IC50 is 0.0407 µM.

Turning to `CCCN(CCc1cccc2c1CC(=O)N2)c1nc(N)n2nc(-c3ccco3)nc2n1`, the IC50 is 0.0324 µM.

Turning to `Nc1nc(NCCc2ccc(Oc3nc(Cl)nc(N4CCOCC4)n3)cc2)nc2nc(-c3ccco3)nn12`, the IC50 is 0.135 µM.

For the compound `CCCN(CCCNC(=O)CCCC(=O)Oc1ccc(CCNc2nc(N)n3nc(-c4ccco4)nc3n2)cc1)CCc1cccc2c1CC(=O)N2`, the IC50 is 0.0355 µM.

The next data set concerns the target T1, D(2) dopamine receptor (Homo sapiens, UniProt P14416). In words: Agonist activity at human dopamine D2L receptor expressed in CHO cell membranes incubated for 1 hr by [35S]GTPgammaS binding assay.
Conditions: not given
Type of data set: functional.
In turn, `O=C(O)C(F)(F)F.O=C1Cc2c(CCN3CCCNCC3)cccc2N1` gave an EC50 of more than 100 µM.

`CC(C)(C)OC(=O)N1CCN(CCc2cccc3c2CC(=O)N3)CC1`: the EC50 is more than 100 µM.

Take `CC(C)(C)OC(=O)NC1CCN(CCc2cccc3c2CC(=O)N3)CC1`: the half-maximal effective concentration (EC50) is more than 100 µM.

`NC1CCN(CCc2cccc3c2CC(=O)N3)CC1` registered an EC50 of more than 100 µM.

The compound `O=C1Cc2c(CCN3CCNCC3)cccc2N1` returned a 50% effective concentration (EC50) of more than 100 µM.

With `CCCN(CCCNC(=O)CCCOc1ccc(CCNc2nc(N)n3nc(-c4ccco4)nc3n2)cc1)CCc1cccc2c1CC(=O)N2`, the EC50 is 0.204 µM.

`CC(C)(C)OC(=O)N1CCCN(CCc2cccc3c2CC(=O)N3)CC1` gave a concentration for a half-maximal effect (EC50) of more than 100 µM.

`CCCN(CCCNC(=O)CCCCCCCNC(=O)CCCOc1ccc(CCNc2nc(N)n3nc(-c4ccco4)nc3n2)cc1)CCc1cccc2c1CC(=O)N2` returned an EC50 of 0.501 µM.

With `CCCN(CCc1cccc2c1CC(=O)N2)c1nc(N)n2nc(-c3ccco3)nc2n1`, the 50% effective concentration (EC50) was more than 100 µM.

Compound `Nc1nc(NCCc2ccc(O)cc2)nc2nc(-c3ccco3)nn12` [ZM-241385] returned a concentration giving a half-maximal response (EC50) of more than 100 µM.

`Nc1nc(NCCc2ccc(Oc3nc(Cl)nc(N4CCOCC4)n3)cc2)nc2nc(-c3ccco3)nn12` returned a 50% effective concentration (EC50) of more than 100 µM.

`CCCN(CCCNC(=O)CCCC(=O)Oc1ccc(CCNc2nc(N)n3nc(-c4ccco4)nc3n2)cc1)CCc1cccc2c1CC(=O)N2`: the 50% effective concentration (EC50) stood at 0.484 µM. This counts as sub-micromolar.

The same data set, now with this note: cho.
`O=C(O)C(F)(F)F.O=C1Cc2c(CCN3CCCNCC3)cccc2N1` showed a pEC50 of less than 4.

Compound `CCCN1CCC[C@@H]2Cc3nc(N)ncc3C[C@H]21` [QUINELORANE] yielded a pEC50 of 7.35.

Regarding `CC(C)(C)OC(=O)N1CCN(CCc2cccc3c2CC(=O)N3)CC1`, the negative-log EC50 (pEC50) is recorded as less than 4.

For the compound `CC(C)(C)OC(=O)NC1CCN(CCc2cccc3c2CC(=O)N3)CC1`, the negative logarithm of the EC50 (pEC50) is on record as less than 4.

As for `NC1CCN(CCc2cccc3c2CC(=O)N3)CC1`, the pEC50 is reported as less than 4.

For the compound `O=C1Cc2c(CCN3CCNCC3)cccc2N1`, the pEC50 is reported as less than 4.

Take `CC(C)(C)OC(=O)N1CCCN(CCc2cccc3c2CC(=O)N3)CC1`: the pEC50 was less than 4.

Take `CCCN(CCc1cccc2c1CC(=O)N2)c1nc(N)n2nc(-c3ccco3)nc2n1`: the negative logarithm of the EC50 (pEC50) was less than 4.

Consider `Nc1nc(NCCc2ccc(O)cc2)nc2nc(-c3ccco3)nn12` [ZM-241385], for which the negative logarithm of the EC50 (pEC50) is less than 4.

With `Nc1nc(NCCc2ccc(Oc3nc(Cl)nc(N4CCOCC4)n3)cc2)nc2nc(-c3ccco3)nn12`, the pEC50 was less than 4.

A further data set deals with T1, D(2) dopamine receptor. Nature of the data set: Agonist activity at human dopamine D2L receptor expressed in CHO cell membranes incubated for 1 hr by [35S]GTPgammaS binding assay relative to 100 uM quinelorane. Type of data set: functional.
Conditions: not given
Background: GTPγS resists hydrolysis and so accumulates on activated G proteins.
For `CCCN(CCCNC(=O)CCCOc1ccc(CCNc2nc(N)n3nc(-c4ccco4)nc3n2)cc1)CCc1cccc2c1CC(=O)N2`, the maximal response (Emax) is 95%.

In the case of `CCCN(CCCNC(=O)CCCCCCCNC(=O)CCCOc1ccc(CCNc2nc(N)n3nc(-c4ccco4)nc3n2)cc1)CCc1cccc2c1CC(=O)N2`, the Emax turned out to be 77%.

`CCCN(CCCNC(=O)CCCC(=O)Oc1ccc(CCNc2nc(N)n3nc(-c4ccco4)nc3n2)cc1)CCc1cccc2c1CC(=O)N2`: the Emax is 79%.

System in the next data set: not listed separately
Nature of the data set: Fraction unbound in Wistar Han rat blood at 5 uM incubated for 4 hrs by dialysis and LC-MS/MS method. The data set is classed as ADME, tissue-based.
Conditions: not given
The essentials: (§1)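 Blood and brain tissue were taken from Wistar Han rat and tested in vitro. Percent fraction unbound was determined in each matrix (undiluted Fu). The brain:blood partition ratio (Kbb) was derived as an in vitro predictor of CNS penetration. Runs were in triplicate, and values are reported as mean ± SD.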
Compound `Nc1nc(NCCc2ccc(O)cc2)nc2nc(-c3ccco3)nn12` [ZM-241385] gave a fraction unbound at 4 h, 5 µM of 0.0647.

System in the next data set: not listed separately
In words: Fraction unbound in Wistar Han rat brain at 5 uM incubated for 4 hrs by dialysis and LC-MS/MS method. Type of data set: ADME, tissue-based.
Conditions: not given
Summed up:
as §1
In the case of `Nc1nc(NCCc2ccc(O)cc2)nc2nc(-c3ccco3)nn12` [ZM-241385], the fraction unbound at 4 h, 5 µM was found to be 0.0849.

System in the next data set: not listed separately
In words: Blood-brain partition ratio in Wistar Han rat at 5 uM incubated for 4 hrs by dialysis and LC-MS/MS method. Type of data set: ADME, tissue-based. The settings on record: in vitro. The essentials: as §1
Turning to `Nc1nc(NCCc2ccc(O)cc2)nc2nc(-c3ccco3)nn12` [ZM-241385], the Kbb was 0.76.

The values above are taken from ChEMBL document CHEMBL3392981, “Synthesis and pharmacological evaluation of dual acting ligands targeting the adenosine A2A and dopamine D2 receptors for the potential treatment of Parkinson's disease” (J Med Chem, 2015).
